In assay [1] the test system is CCRF-CEM. In words: Concentration of compound inhibiting Glu138-Lys mutant HIV-1(IIIB) induced cytopathicity in CEM cell culture by 50%. In kind it is functional, cell-based. The note with it: Homo sapiens. An outline of the steps: (§1)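 CEM cells at 4 × 10⁵ per mL infected at ~100 CCID₅₀ per mL of cell suspension, then mixed 1:1 with compound dilutions in microtiter wells. Giant cell formation was scored microscopically after 4 days. EC₅₀ is the concentration inhibiting virus-induced cytopathicity by 50%. Mutant HIV-1(IIIB) RT strains were selected as described previously.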
On the technique in general: Cytopathic effects are the visible damage that an infection or toxin causes in cultured cells.

The test system of assay [2] is CCRF-CEM. Nature of the assay: Concentration of compound inhibiting Lys103-Asn mutant HIV-1(IIIB) induced cytopathicity in CEM cell culture by 50%. The assay is classed as functional, cell-based. To be noted: Homo sapiens. The gist of the method: as §1
Assay [3] relates to CCRF-CEM. In words: Concentration of compound inhibiting Tyr181- Cys mutant HIV-1(IIIB) induced cytopathicity in CEM cell culture by 50%. The assay is classed as functional, cell-based. The note with it: Homo sapiens. An outline of the steps: as §1
The test system of assay [4] is CCRF-CEM. Nature of the assay: Concentration of compound required to inhibit HIV-1(IIIB) induced cytopathicity in CEM cell culture by 50%. To be noted: Homo sapiens. The assay is classed as functional, cell-based. The gist of the method:
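CEM cells at 4 × 10⁵ per mL were infected with HIV-1(III_B) at ∼100 CCID₅₀ per mL and mixed 1:1 with serial compound dilutions. Giant cell formation was scored microscopically after 4 days. EC₅₀ was taken as the concentration giving 50% inhibition of virus-induced cytopathicity.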

For assay [5], the system named is CCRF-CEM. Nature of the assay: Concentration of compound required to inhibit HIV-2 (ROD) induced cytopathicity in CEM cell culture by 50%. The assay is classed as functional, cell-based. To be noted: Homo sapiens. The gist of the method:
as §1

Assay [6] deals with MT4. In words: Concentration of compound required to inhibit HIV-1(IIIB) induced cytopathicity in MT-4 cell culture by 50%. The assay is classed as functional, cell-based. The note with it: Homo sapiens. The gist of the method: (§2)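 MT-4 cells at 3 × 10⁵ per mL were infected with HIV-1(III_B) or HIV-2(ROD) at ∼100 CCID₅₀ per mL, then mixed 1:1 with compound dilutions. After 4 days, viability was read by the MTT method. EC₅₀ was taken as the concentration giving 50% protection against HIV-induced cytopathicity.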

The test system of assay [7] is MT4. In words: Concentration of compound required to inhibit HIV-2 (ROD) induced cytopathicity in MT-4 cell culture by 50%. The assay is classed as functional, cell-based. The note with it: Homo sapiens. The gist of the method:
as §2

Assay [8] can be described thus: Concentration of compound required to reduce by 50% the number of viable cells in mock infected CEM cell cultures. The assay is classed as functional. The note with it: Homo sapiens, CCRF-CEM. An outline of the steps:
(§3)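 Mock-infected CEM cells (4 × 10⁵ per mL) or MT-4 cells (3 × 10⁵ per mL) were exposed to serial compound dilutions for 4 days. CC₅₀ was the concentration reducing the number of viable cells by 50%.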

In assay [9] the test system is MT4. Nature of the assay: Concentration of compound required to reduce by 50% the number of viable cells in mock infected MT-4 cell cultures. In kind it is functional. To be noted: Homo sapiens. An outline of the steps: as §3
Assay [10] concerns Human immunodeficiency virus 1. Nature of the assay: Concentration of compound inhibiting Tyr181Cys mutant HIV-1(IIIB) induced cytopathicity in CEM cell culture by 50%. The assay is classed as functional, organism-based. To be noted: Human immunodeficiency virus 1, CCRF-CEM. The gist of the method: as §1

Structures are written as SMILES. Some results are limits rather than exact numbers.

Broadly, the EC50 is the concentration needed to bring the measured effect to its halfway point. High values mean a less potent agent, low ones a more potent agent. By CC50 is commonly meant the concentration that lowers cell viability or growth by half. Regarding `Cc1cn([C@@H]2O[C@H](CO[Si](C)(C)C(C)(C)C)[C@@]3(OS(=O)(=O)C=C3N)[C@H]2O[Si](C)(C)C(C)(C)C)c(=O)[nH]c1=O`, the EC50 in [1] is 4.6 µM; in [2], 0.4 µM; in assay [3], 3 µM; in [4], 0.06 µM; in assay [5], more than 4 µM; in assay [6], 0.06 µM. Besides, in [7], the EC50 is more than 20 µM. Also, the CC50 was found to be 16 µM in [8] and 14 µM in assay [9].

Consider `Cc1cn([C@@H]2O[C@H](CO[Si](C)(C)C(C)(C)C)[C@@]3(NS(=O)(=O)C=C3N)[C@H]2O[Si](C)(C)C(C)(C)C)c(=O)n(C)c1=O`, for which the EC50 in assay [1] is more than 10 µM; in assay [2], 4 µM; in [10] it was more than 10 µM; in [4], 0.22 µM. In assay [8], this molecule gave a CC50 of 5.8 µM.

As to `Cc1cn([C@@H]2O[C@H](CO[Si](C)(C)C(C)(C)C)[C@@]3(NS(=O)(=O)C=C3N)[C@H]2O[Si](C)(C)C(C)(C)C)c(=O)n(C(=O)OC(C)(C)C)c1=O`, the EC50 is 5 µM in assay [2], 0.43 µM in assay [4], more than 10 µM in assay [5] and 0.13 µM in [6]. Moreover, the CC50 in assay [8] is 21.2 µM; in assay [9] it was 19 µM.

Take `CCn1c(=O)c(C)cn([C@@H]2O[C@H](CO[Si](C)(C)C(C)(C)C)[C@@]3(NS(=O)(=O)C=C3N)[C@H]2O[Si](C)(C)C(C)(C)C)c1=O`: the EC50 in [1] is more than 2 µM; in assay [2], more than 2 µM; in assay [10], more than 2 µM; in [4], 0.31 µM. In addition, the CC50 in [8] was determined as 4.9 µM.

As for `Cc1cn([C@@H]2O[C@H](CO[Si](C)(C)C(C)(C)C)[C@@]3(NS(=O)(=O)C=C3N)[C@H]2O[Si](C)(C)C(C)(C)C)c(=O)[nH]c1=O`, the EC50 was more than 10 µM in [10]; 0.33 µM in assay [4]; more than 10 µM in assay [5]; 0.53 µM in [6]; more than 100 µM in [7]. The CC50 in assay [8] is 19.1 µM; in assay [9], 105 µM.

For the molecule `Cc1cn([C@@H]2O[C@H](CO[Si](C)(C)C(C)(C)C)[C@]3(C(N)=CS(=O)(=O)N3C)[C@H]2O[Si](C)(C)C(C)(C)C)c(=O)[nH]c1=O`, the EC50 in assay [10] was more than 10 µM; in [4], 3.5 µM; in assay [5] it was more than 10 µM; in assay [6], 1.6 µM; in [7], more than 20 µM. For the same molecule, the figures for the CC50 in assay [8] and in assay [9] were 21.6 µM and 19 µM, respectively.

In the case of `Cc1cn([C@@H]2O[C@H](CO[Si](C)(C)C(C)(C)C)[C@]3(C(N)=CS(=O)(=O)N3C)[C@H]2O[Si](C)(C)C(C)(C)C)c(=O)n(C(=O)OC(C)(C)C)c1=O`, the EC50 in assay [10] was more than 10 µM; in [4], 3.5 µM; in [5] it was more than 10 µM; in assay [6], 1.8 µM; in assay [7] it was more than 20 µM. The CC50 in [8] stood at 20.6 µM; in [9] it was 20 µM.

For the molecule `Cc1cn([C@@H]2O[C@H](CO[Si](C)(C)C(C)(C)C)[C@]3(C(N)=CS(=O)(=O)N3C)[C@H]2O[Si](C)(C)C(C)(C)C)c(=O)n(C)c1=O`, the EC50 in assay [10] was more than 250 µM; in assay [4], 2.5 µM; in [5], more than 250 µM; in [6], 0.66 µM; in assay [7] it was more than 200 µM. For the same molecule, the results for the CC50 in [8] and in assay [9] were more than 250 µM and more than 200 µM, respectively.

The values are drawn from ChEMBL document CHEMBL1140288, “First synthesis and evaluation of the inhibitory effects of aza analogues of TSAO on HIV-1 replication” (J Med Chem, 2005).
